Assay results as given in ChEMBL document CHEMBL3352788, “Characterization of selective exosite-binding inhibitors of matrix metalloproteinase 13 that prevent articular cartilage degradation in vitro” (J Med Chem, 2014).

What was measured:
[1] = molecular target: 72 kDa type IV collagenase (Homo sapiens) (UniProt P08253); experiment: Inhibition of recombinant human MMP-2 using GRIGFL substrate up to 20 uM
How it was run: (§1)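 Outsourced microfluidic protease panel. Compound was preincubated with each protease for 30 min at 25 °C, then peptide substrate was added for 3 h at 25 °C and quenched with SDS/EDTA/iodoacetate. Substrate-to-product conversion was measured on LabChip. Compounds were tested singly in a 12-point 3-fold dilution series, top 20 μM (5 μM for two reference compounds).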

[2] = molecular target: Macrophage metalloelastase (Homo sapiens) (UniProt P39900); experiment: Inhibition of recombinant human MMP-12 using GRIGFL substrate up to 20 uM; how it was run: as §1
[3] = molecular target: Beta-secretase 1 (Homo sapiens) (UniProt P56817); experiment: Inhibition of recombinant human BACE1 using SEVNLDAEFRKKRR substrate at up to 20 uM after 3 hrs; how it was run: as §1
Caspase-3 (Homo sapiens) = molecular target: T1, Caspase-3 (Homo sapiens) (UniProt P42574); experiment: Inhibition of recombinant human caspase 3 using DEVDAA substrate at up to 20 uM after 3 hrs; how it was run: as §1
T1 sequence (whole entry): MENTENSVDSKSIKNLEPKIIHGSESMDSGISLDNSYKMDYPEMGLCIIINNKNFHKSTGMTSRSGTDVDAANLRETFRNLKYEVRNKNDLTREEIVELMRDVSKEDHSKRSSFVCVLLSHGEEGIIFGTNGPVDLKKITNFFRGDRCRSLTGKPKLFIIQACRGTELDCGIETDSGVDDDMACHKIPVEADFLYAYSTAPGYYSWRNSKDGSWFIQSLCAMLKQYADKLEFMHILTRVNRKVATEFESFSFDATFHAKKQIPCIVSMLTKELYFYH

Caspase-7 (Homo sapiens) = molecular target: T2, Caspase-7 (Homo sapiens) (UniProt P55210); experiment: Inhibition of recombinant human caspase 7 using DEVDAA substrate at up to 20 uM after 3 hrs; how it was run: as §1
T2 sequence (whole entry): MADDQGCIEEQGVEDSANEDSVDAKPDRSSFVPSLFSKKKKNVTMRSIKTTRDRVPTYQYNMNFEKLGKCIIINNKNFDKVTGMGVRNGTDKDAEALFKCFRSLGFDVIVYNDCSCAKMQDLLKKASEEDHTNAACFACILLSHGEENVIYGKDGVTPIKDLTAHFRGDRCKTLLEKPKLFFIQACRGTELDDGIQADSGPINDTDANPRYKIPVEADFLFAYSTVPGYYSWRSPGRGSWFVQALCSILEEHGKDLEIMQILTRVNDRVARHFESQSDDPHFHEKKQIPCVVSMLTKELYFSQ

[4] = molecular target: T3, Cathepsin K (Homo sapiens) (UniProt P43235); experiment: Inhibition of recombinant human cathepsin K using HHQKLVFFAE substrate at up to 20 uM after 3 hrs; how it was run: as §1
T3 sequence (whole entry): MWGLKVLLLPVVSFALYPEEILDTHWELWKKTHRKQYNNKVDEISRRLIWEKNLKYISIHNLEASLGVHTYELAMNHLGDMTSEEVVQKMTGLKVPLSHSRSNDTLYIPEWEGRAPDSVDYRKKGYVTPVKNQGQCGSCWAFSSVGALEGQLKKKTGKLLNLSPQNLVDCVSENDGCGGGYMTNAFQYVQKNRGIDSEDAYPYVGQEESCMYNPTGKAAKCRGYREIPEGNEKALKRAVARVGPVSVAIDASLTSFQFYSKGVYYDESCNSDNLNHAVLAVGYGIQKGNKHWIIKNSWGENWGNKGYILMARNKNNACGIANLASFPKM

[5] = molecular target: Urokinase-type plasminogen activator (Homo sapiens) (UniProt P00749); experiment: Inhibition of recombinant human uPA using GRTSSVEP substrate at up to 20 uM after 3 hrs
How it was run: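 Each protease was preincubated 30 min at 25 °C with compound in its assay buffer. Peptide substrate was then added and the reaction ran 3 h at 25 °C before quenching with SDS/EDTA/iodoacetate. Substrate-to-product conversion (%) was read by microfluidic electrophoresis. Compounds were tested in singlicate as 12-point 3-fold dilutions from 20 μM to 0.1 nM. IC50 was taken as the concentration giving 50% of no-compound control activity.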

Cytochrome P450 2B6 = molecular target: T4, Cytochrome P450 2B6 (Homo sapiens, UniProt P20813); experiment: Inhibition of CYP2B6 (unknown origin) using bupropion substrate; type: ADME
T4 sequence (P20813 whole entry): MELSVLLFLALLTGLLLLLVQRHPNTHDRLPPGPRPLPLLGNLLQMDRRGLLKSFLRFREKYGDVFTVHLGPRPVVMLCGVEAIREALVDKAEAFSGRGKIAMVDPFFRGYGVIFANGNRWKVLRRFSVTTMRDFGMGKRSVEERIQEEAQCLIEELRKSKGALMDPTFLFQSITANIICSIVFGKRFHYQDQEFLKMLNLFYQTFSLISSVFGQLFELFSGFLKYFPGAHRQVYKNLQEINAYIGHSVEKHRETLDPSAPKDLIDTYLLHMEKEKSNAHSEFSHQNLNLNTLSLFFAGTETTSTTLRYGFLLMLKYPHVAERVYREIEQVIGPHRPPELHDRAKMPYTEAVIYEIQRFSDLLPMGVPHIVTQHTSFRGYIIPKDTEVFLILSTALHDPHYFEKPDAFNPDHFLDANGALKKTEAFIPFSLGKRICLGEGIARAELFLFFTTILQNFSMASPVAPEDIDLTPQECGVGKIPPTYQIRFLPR
How it was run: (§2)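 Human liver microsomes with probe substrate and an NADPH-regenerating system in 0.1 M potassium phosphate pH 7.4 at 37 °C, run in duplicate. Inhibitor at 0–20 μM (0–2.5 μM for one compound), eight concentrations. Reactions were stopped with acetonitrile/formic acid containing isotope-labelled internal standard, and metabolite area ratios were compared with and without inhibitor. IC50 was taken by linear interpolation between bracketing concentrations.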

Cytochrome P450 2C8 = molecular target: T5, Cytochrome P450 2C8 (Homo sapiens, UniProt P10632); experiment: Inhibition of CYP2C8 (unknown origin) using amodiaquine substrate; type: ADME; how it was run: as §2
T5 sequence (P10632 whole entry): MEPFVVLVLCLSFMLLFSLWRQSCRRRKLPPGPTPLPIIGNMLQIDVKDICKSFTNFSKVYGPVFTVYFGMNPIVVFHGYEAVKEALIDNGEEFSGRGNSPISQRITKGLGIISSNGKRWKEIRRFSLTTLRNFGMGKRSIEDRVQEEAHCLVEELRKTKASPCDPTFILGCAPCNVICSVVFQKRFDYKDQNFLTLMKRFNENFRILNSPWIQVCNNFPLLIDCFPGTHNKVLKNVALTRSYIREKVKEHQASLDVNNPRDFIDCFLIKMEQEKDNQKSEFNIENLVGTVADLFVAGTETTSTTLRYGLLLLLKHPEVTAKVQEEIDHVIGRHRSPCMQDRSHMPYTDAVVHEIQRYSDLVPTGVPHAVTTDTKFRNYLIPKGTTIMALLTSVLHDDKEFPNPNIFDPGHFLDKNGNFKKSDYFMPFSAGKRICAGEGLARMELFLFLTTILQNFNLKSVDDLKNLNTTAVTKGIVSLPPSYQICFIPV

Sequence of Macrophage metalloelastase (Homo sapiens) (P39900 106-470 limits assumed): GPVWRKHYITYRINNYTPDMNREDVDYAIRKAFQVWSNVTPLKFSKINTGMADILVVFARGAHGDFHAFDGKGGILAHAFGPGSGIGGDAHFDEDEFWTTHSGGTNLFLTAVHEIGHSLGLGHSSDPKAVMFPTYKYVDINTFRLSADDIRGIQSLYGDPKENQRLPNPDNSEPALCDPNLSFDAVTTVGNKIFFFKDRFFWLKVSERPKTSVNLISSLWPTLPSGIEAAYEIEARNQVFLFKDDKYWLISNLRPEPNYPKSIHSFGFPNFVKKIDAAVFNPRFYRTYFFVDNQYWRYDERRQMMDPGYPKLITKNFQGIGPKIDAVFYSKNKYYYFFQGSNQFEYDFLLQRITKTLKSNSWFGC
Sequence of 72 kDa type IV collagenase (Homo sapiens) (P08253 110-660 limits assumed): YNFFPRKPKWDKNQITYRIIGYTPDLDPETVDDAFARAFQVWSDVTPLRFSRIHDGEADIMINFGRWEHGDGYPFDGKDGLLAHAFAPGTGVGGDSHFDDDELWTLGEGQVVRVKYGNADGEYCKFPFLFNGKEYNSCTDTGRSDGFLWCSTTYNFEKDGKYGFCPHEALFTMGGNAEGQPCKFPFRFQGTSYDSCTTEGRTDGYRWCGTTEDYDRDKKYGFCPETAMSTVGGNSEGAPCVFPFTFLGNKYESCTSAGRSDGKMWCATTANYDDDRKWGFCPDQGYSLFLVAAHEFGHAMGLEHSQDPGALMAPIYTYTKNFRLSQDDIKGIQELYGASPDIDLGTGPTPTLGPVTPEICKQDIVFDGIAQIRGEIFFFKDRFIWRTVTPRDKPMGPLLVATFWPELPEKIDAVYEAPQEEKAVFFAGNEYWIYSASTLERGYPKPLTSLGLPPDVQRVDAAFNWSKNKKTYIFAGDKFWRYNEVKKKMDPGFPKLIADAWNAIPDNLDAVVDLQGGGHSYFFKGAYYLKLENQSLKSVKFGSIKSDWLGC
Sequence of Beta-secretase 1 (Homo sapiens) (P56817 whole entry): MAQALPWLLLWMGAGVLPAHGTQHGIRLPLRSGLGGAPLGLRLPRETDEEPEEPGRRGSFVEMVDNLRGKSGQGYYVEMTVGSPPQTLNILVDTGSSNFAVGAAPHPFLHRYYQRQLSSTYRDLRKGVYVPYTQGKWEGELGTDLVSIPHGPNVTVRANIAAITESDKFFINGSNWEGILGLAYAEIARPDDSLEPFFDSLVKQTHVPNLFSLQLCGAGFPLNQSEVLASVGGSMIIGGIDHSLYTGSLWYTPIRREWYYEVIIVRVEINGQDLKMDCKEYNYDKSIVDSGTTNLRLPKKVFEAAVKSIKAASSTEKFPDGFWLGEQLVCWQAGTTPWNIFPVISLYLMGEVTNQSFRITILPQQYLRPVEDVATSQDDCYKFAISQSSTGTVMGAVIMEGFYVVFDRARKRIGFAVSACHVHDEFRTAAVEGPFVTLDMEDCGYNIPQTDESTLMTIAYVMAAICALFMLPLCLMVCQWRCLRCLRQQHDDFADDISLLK

Compound | inhibition [1] | inhibition [2] | inhibition [3] | inhibition (Caspase-3 (Homo sapiens)) | inhibition (Caspase-7 (Homo sapiens)) | inhibition [4] | inhibition [5] | IC50 (Cytochrome P450 2B6) | IC50 (Cytochrome P450 2C8)
Cc1ccc(CSc2nc(O)c3c(n2)CCC3)cc1 | > 10% | > 10% | < 10% | < 10% | < 10% | 20% | < 10% |  | 
Oc1nc(SCc2ccc(Cl)cc2)nc2c1CCC2 | > 10% | > 10% | < 10% | < 10% | < 10% | < 10% | < 10% | > 20 µM | > 20 µM
Cn1c(=O)n(Cc2ccc(C(=O)O)cc2)c(=O)c2cc(C#CCc3ccccc3)ccc21 |  |  |  |  |  |  |  | > 2.5 µM | > 2.5 µM
Cc1cc(CNC(=O)c2cc(C(=O)NCc3ccc(F)c(C)c3)ncn2)ccc1F |  |  |  |  |  |  |  | > 20 µM | > 20 µM
COC(=O)c1ccc(CSc2nc3c(c(=O)[nH]2)CCC3)cc1 | > 10% | > 10% | < 10% | < 10% | < 10% | < 10% | < 10% | > 20 µM | > 20 µM
